Source: publication PMC6848909 (British Journal of Clinical Pharmacology, 2019)
Like-named read-outs stand apart in the source and are kept apart here. Marks after values point to notes of the source that are not given here.

Experiments:
[1] = assay type: in vivo, human; settings: for Metabolic ratio of AUC0–inf, metabolite/belinostat / Metabolic ratio of Cmax, metabolite/belinostat: Cycle 1 Day −7, geometric mean (geometric SD)
[2] = Phase 1 safety: adverse events; assay type: in vivo, human
[3] = patients with hepatocellular carcinoma; cited from earlier work
[4] = combination with 13‐cis‐retinoic acid; cited from earlier work
[5] = cited from earlier work
[6] = test system: solid tumours or lymphomas; experiment: Tumour response by RECIST 1.1; assay type: in vivo, human
Procedure, shortened: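 CT scans were done at baseline and every 2 cycles, with response per RECIST 1.1. Dosing was IV over 30 min on days 1–5 of 21-day cycles, at doses set by liver-function cohort and dose level, after a single 400 mg/m2 dose on Cycle 1 Day −7. Cohorts were defined by bilirubin and AST relative to ULN.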

[7] = cited from earlier work; remark: listed apart in the source
[8] = mild liver dysfunction (n = 25)
[9] = severe liver dysfunction (n = 15)
[10] = Dose level 1, mild (n = 9), at least possibly related
[11] = Dose level 1, moderate (n = 6), at least possibly related
[12] = Dose level 1, normal (n = 14), at least possibly related
[13] = Dose level 1, severe (n = 9), at least possibly related
[14] = Dose level 2, mild (n = 14), at least possibly related
[15] = Dose level 2, moderate (n = 6), at least possibly related
[16] = Dose level 2, severe (n = 5), at least possibly related

O=C(/C=C/c1cccc(S(=O)(=O)Nc2ccccc2)c1)NO[C@@H]1O[C@H](C(=O)O)[C@@H](O)[C@H](O)[C@H]1O [Belinostat glucuronide, belinostat glucuronide]
Metabolic ratio of AUC0–inf, metabolite/belinostat [1, 8]: 21.8 (1.63) ^d | Metabolic ratio of Cmax, metabolite/belinostat [1, 8]: 3.57(1.47) ^c | Metabolic ratio of AUC0–inf, metabolite/belinostat ([1]; normal liver function (n = 14)): 18.7 (1.63) | Metabolic ratio of Cmax, metabolite/belinostat ([1]; normal liver function (n = 14)): 3.78 (1.47) | Metabolic ratio of AUC0–inf, metabolite/belinostat [1, 9]: 17.7 (1.91) | Metabolic ratio of Cmax, metabolite/belinostat [1, 9]: 2.85 (1.51)

O=C(/C=C/c1cccc(S(=O)(=O)Nc2ccccc2)c1)NO [Belinostat, belinostat]
Clearance as % of liver blood flow (extraction) ([1]; normal liver function, clearance 661 mL/min/m^2): 76% | Increase in half‐life from normal to severe ([1]; normal vs severe liver dysfunction cohort, not statistically significant): 33% | Patients with at least 1 grade ≥ 3 adverse event at least possibly related to study drug ([2]; All dose levels, all patients, n = 66): 14 (21.2) number (%) of patients | Patients with at least 1 grade ≥ 3 adverse event at least possibly related to study drug ([2]; All dose levels, mild dysfunction, n = 23): 4 (17.4) number (%) of patients | Patients with at least 1 grade ≥ 3 adverse event at least possibly related to study drug ([2]; All dose levels, moderate dysfunction, n = 12): 3 (25) number (%) of patients | Patients with at least 1 grade ≥ 3 adverse event at least possibly related to study drug ([2]; All dose levels, normal liver function, n = 14): 5 (35.7) number (%) of patients | Patients with at least 1 grade ≥ 3 adverse event at least possibly related to study drug ([2]; All dose levels, severe dysfunction, n = 17): 2 (11.8) number (%) of patients | Patients with at least 1 grade ≥ 3 adverse event at least possibly related to study drug ([2]; Dose level 1 (250 mg/m^2), severe dysfunction, n = 9): 1 (11.1) number (%) of patients | Patients with at least 1 grade ≥ 3 adverse event at least possibly related to study drug ([2]; Dose level 1 (500 mg/m^2), moderate dysfunction, n = 6): 1 (16.7) number (%) of patients | Patients with at least 1 grade ≥ 3 adverse event at least possibly related to study drug ([2]; Dose level 1 (750 mg/m^2), mild dysfunction, n = 9): 1 (11.1) number (%) of patients | Patients with at least 1 grade ≥ 3 adverse event at least possibly related to study drug ([2]; Dose level 1 (1000 mg/m^2), normal liver function, n = 14): 5 (35.7) number (%) of patients | Patients with at least 1 grade ≥ 3 adverse event at least possibly related to study drug ([2]; Dose level 1, all patients, n = 38): 8 (21.1) number (%) of patients | Anaemia, Grade 2 [2, 10]: 1 number of patients | Fatigue, Grade 2 [2, 10]: 1 number of patients | Fatigue, Grade 3 [2, 10]: 1 number of patients | Vomiting, Grade 2 [2, 10]: 1 number of patients | Anaemia, Grade 2 [2, 11]: 3 number of patients | Fatigue, Grade 2 [2, 11]: 1 number of patients | Lymphocyte count decreased, Grade 2 [2, 11]: 1 number of patients | Lymphocyte count decreased, Grade 3 [2, 11]: 1 number of patients | Anaemia, Grade 2 [2, 12]: 1 number of patients | Anaemia, Grade 3 [2, 12]: 1 number of patients | Fatigue, Grade 2 [2, 12]: 2 number of patients | Fatigue, Grade 3 [2, 12]: 1 number of patients | Lymphocyte count decreased, Grade 2 [2, 12]: 1 number of patients | Lymphocyte count decreased, Grade 3 [2, 12]: 3 number of patients | Nausea, Grade 2 [2, 12]: 3 number of patients | Vomiting, Grade 2 [2, 12]: 1 number of patients | Fatigue, Grade 2 [2, 13]: 1 number of patients | Vomiting, Grade 2 [2, 13]: 1 number of patients | Lung infection, Grade 5 ([2]; Dose level 1, severe (n = 9), possibly related): 1 number of patients | Patients with at least 1 grade ≥ 3 adverse event at least possibly related to study drug ([2]; Dose level 2 (350 mg/m^2), severe dysfunction, n = 8): 1 (12.5) number (%) of patients | Patients with at least 1 grade ≥ 3 adverse event at least possibly related to study drug ([2]; Dose level 2 (750 mg/m^2), moderate dysfunction, n = 6): 2 (33.3) number (%) of patients | Patients with at least 1 grade ≥ 3 adverse event at least possibly related to study drug ([2]; Dose level 2 (1000 mg/m^2), mild dysfunction, n = 14): 3 (21.4) number (%) of patients | Patients with at least 1 grade ≥ 3 adverse event at least possibly related to study drug ([2]; Dose level 2, all patients, n = 28): 6 (21.4) number (%) of patients | Anaemia, Grade 2 [2, 14]: 3 number of patients | Fatigue, Grade 2 [2, 14]: 2 number of patients | Fatigue, Grade 3 [2, 14]: 2 number of patients | Lymphocyte count decreased, Grade 2 [2, 14]: 4 number of patients | Nausea, Grade 2 [2, 14]: 3 number of patients | Vomiting, Grade 2 [2, 14]: 1 number of patients | Vomiting, Grade 3 [2, 14]: 1 number of patients | Anaemia, Grade 2 [2, 15]: 1 number of patients | Bilirubin increased, Grade 2 [2, 15]: 1 number of patients | Bilirubin increased, Grade 3 [2, 15]: 2 number of patients | Fatigue, Grade 2 [2, 15]: 1 number of patients | Fatigue, Grade 3 [2, 15]: 2 number of patients | Anaemia, Grade 2 [2, 16]: 1 number of patients | Lymphocyte count decreased, Grade 2 [2, 16]: 2 number of patients | Grade 2 or greater anaemia attributed to the study drug ([2]; all treated patients): 17.1% | Grade 2 or greater fatigue attributed to the study drug ([2]; all treated patients): 21.9% | Grade 2 or greater lymphopenia attributed to the study drug ([2]; all treated patients): 18.8% | Patients with grade ≥ 3 toxicity ([2]; mild cohort (4/23)): 17.4% | DLTs ([2]; mild cohort, DL 2 (1000 mg/m^2), 6 evaluable patients): no DLTs | Patients with grade ≥ 3 toxicity ([2]; moderate cohort (3/12)): 25% | DLTs ([2]; moderate cohort, DL 2 (750 mg/m^2), 3 evaluable patients): no DLTs | Patients with a grade ≥ 3 AE ([2]; normal cohort (5/14)): 35.7% | MTD ([2]; patients with mild dysfunction, same as recommended phase 2 dose): 1000 mg/m^2/day | DLTs ([2]; severe cohort, DL 1 (250 mg/m^2), 6 evaluable patients, grade 5 lung infection): 1 | MTD (not reached at highest dose tested) [3]: ≥ 1400 mg/m^2/day | MTD (not reached) [4]: ≥ 2000 mg/m^2/day | Patients who experienced DLT ([5]; at 1200 mg/m^2/day): 3 of 5 | Recommended phase 2 dose ([5]; days 1–5 of a 21‐day cycle): 1000 mg/m^2/day | Complete or partial responses ([6]; any of the 4 cohorts): No complete or partial responses | Patients with stable disease ([6]; of 47 patients evaluable for response): 28% | Patients with stable disease ([6]; of 47 patients evaluable for response, after the first 2 cycles): 13 patients | Patients with stable disease ([6]; on DL 1): 11 patients | Patients with stable disease ([6]; on DL 2): 2 patients | Time on study treatment, median ([6]; patients with stable disease): 4 21‐day cycles | Time on study treatment, range ([6]; patients with stable disease): 2–12 cycles | % of dose by glucuronidation (UGT1A1 and UGT2B7), clinical mass balance [7]: 41.4% | % of dose by methylation, clinical mass balance [7]: 1.9% | Total administered belinostat excreted unchanged in the urine [7]: up to 2%
